Screening results as filed in PubChem BioAssay.
Rows were chosen to be rich in hits. Some 3.7% of all compounds tested hit in one or more screens of this group.
Myeloid diff 2 – promotes myeloid progenitor differentiation; ER-HoxA9 myeloid progenitors, lysozyme-GFP differentiation, flow cytometry; calls only at 10 µM; 360,000 tested, 1% active;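 active means normalized GFP-positive differentiation at or above the plate's own cutoff, the solvent-only control mean plus 3 SD; inconclusive means no clear call, values can overlap the other calls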;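 further: cells exposed to compound for four days before flow analysis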
MC4R antag cAMP – blocks human MC4R cAMP signaling | MC4R-expressing cells, MTII-stimulated cAMP, LANCE TR-FRET | inhibition, % at 6.5 µM | 360,000 tested, 0.48% active | AID 540295;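 active means inhibition above its plate's cutoff, the mean of tested wells on that plate plus 3 SD, cut at about 29% in these data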
Target sequence (P32245 whole entry, looked up): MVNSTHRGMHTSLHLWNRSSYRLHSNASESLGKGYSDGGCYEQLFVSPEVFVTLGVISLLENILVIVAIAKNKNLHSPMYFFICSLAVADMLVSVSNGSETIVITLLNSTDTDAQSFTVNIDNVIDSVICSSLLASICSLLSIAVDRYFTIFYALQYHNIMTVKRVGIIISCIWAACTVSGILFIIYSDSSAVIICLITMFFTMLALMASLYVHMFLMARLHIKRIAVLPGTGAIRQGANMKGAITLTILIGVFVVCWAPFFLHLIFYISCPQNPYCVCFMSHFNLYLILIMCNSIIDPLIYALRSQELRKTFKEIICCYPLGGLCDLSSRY
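System – human MC4R-expressing U2OS cells · Also added – Melanotan II · Dosing – one concentration, 6.5 µM nominal · Timing – 30-min compound, 1-h challenge, 1-h detection, room temperature · Measured by – Eu-cAMP/anti-cAMP TR-FRET, emission 671 nm · Replicates – singlicate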
MC4R barr agon – activates human MC4R beta-arrestin recruitment | 360,000 tested, 0.98% active | U2OS MC4R beta-arrestin complementation, luminescence; percent of melanotan II response, DMSO zero | AID 540308 | activation, % at 8.9 µM;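 active means activation above a per-plate cutoff, the mean activation of sample wells on that plate plus 3 SD, cut at about 8% in these data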
Exocytosis inh – lytic granule exocytosis inhibition | TALL-104 LAMP-1 surface exposure, flow cytometry; cells stimulated with thapsigargin and PMA | inhibition, % at 10 µM | 360,000 tested, 0.66% active;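 active means inhibition above about 55%, limit read from the data; inconclusive means no clear call, values can overlap the other calls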
EBI2 block – EBI2 (human) antagonism. inhibition, % at 5 µM. P32249. EBI2 beta-arrestin recruitment, luminescence, 7a,25-OHC stimulated. 360,000 tested, 0.81% active; in the data active means inhibition above about 38%;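 further: enzyme fragment complementation signal reports receptor beta-arrestin coupling in cells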
Large screens that a line does not name were inactive.

CCCc1nnc(NC(=O)CCS(=O)(=O)Cc2ccccc2)s1	Myeloid diff 2 inconclusive
CC(C)CN(Cc1cc(=O)oc2cc(-c3ccccc3)c(O)cc12)CC(C)C	MC4R barr agon 10.7
Cc1cc2nc(/C=C/c3nc4cc(C)c(C)cc4[nH]3)[nH]c2cc1C	none
Cc1ccc(N=c2ssnc2Cl)cc1	Exocytosis inh 95.3
CC1(C(=O)Nc2cccc3c2CCCC3)CCN1C(=O)CCC1CCCC1 (stereo not drawn)	none
O=[N+]([O-])c1cccc(/C=N/Nc2nc(NCc3ccccc3)nc(N3CCOCC3)n2)c1O	EBI2 block 76
CS(=O)(=O)N1N=C(c2ccccc2)CC1c1ccc2c(c1)OCO2 (stereo not drawn)	Myeloid diff 2 active
CCCN1C(=O)/C(=C/c2c(NCCCOC(C)C)nc3c(C)cccn3c2=O)SC1=S	Myeloid diff 2 active
Cc1cc2[nH]c(=O)c(=O)[nH]c2cc1S(=O)(=O)N1CCN(c2ccccc2)CC1	none
CCc1ccc2c(c1)/C(=C/C(=O)c1cccs1)C(=O)N2	Myeloid diff 2 inconclusive, Exocytosis inh 104, EBI2 block 67
Cc1ccc(CN2CCC(Oc3ccc(C(=O)NCc4ccccn4)cc3)CC2)o1	none
CCCCCCCCCCCCCCCC[n+]1ccc(C(N)=O)cc1	MC4R barr agon 9.2 (no result: Myeloid diff 2)
COc1ccccc1CNC(=O)Nc1nc(C(N)CCc2ccccc2)cs1 (stereo not drawn)	none
O=S1(=O)N=C(N(CCO)/N=C/C=C/c2ccccc2)c2ccccc21	Myeloid diff 2 active
Cc1ccc(OCC(=O)Nc2ccc(N3CCN(C(=O)c4ccco4)CC3)cc2)cc1C	Myeloid diff 2 active
Cc1ccc2c(COC(=O)c3ccccc3Cl)cc(=O)oc2c1	none
Cc1nn2c(COc3ccc(NC(=O)c4ccccc4Cl)cc3)nnc2c2ccccc12	Myeloid diff 2 active
CN1C(=O)CC(c2cn(Cc3ccccc3)c3ccccc23)C1=O (stereo not drawn)	Myeloid diff 2 active
O=C(O)c1cccc(-c2noc(-c3cccc(Cl)c3)n2)c1	none
CC(/C=C1\SC(=Nc2cccnc2)NC1=O)=C\c1ccccc1	Exocytosis inh 57
CC(C)CNS(=O)(=O)c1ccc(CCC(=O)NCc2cccnc2)cc1	Myeloid diff 2 active
O=C(c1cc(-c2ccc(Cl)cc2)on1)N1CCN(c2ccc(F)cc2)CC1	none
CN(C)C(=O)c1ccc(-n2cccn2)nc1	none
Cc1nc(S/C(=C/c2ccc(-c3ccc(Cl)cc3)o2)C(=O)O)n[nH]1	Exocytosis inh 69
Cc1cn([C@H]2C[C@H](O)[C@@H](/C=C/C(=O)NCCC(C)C)O2)c(=O)[nH]c1=O	none (no result: MC4R antag cAMP, MC4R barr agon)
CCOC(=O)CCS(=O)(=O)c1nc(-c2ccccc2)cc(C(F)(F)F)n1	Exocytosis inh 88.1 (no result: Myeloid diff 2)
COc1cc(/C=N/NC(=O)c2ccc(O)cc2)ccc1OCC(=O)N1CC(C)OC(C)C1 (stereo not drawn)	none
COc1ccc(C2=NN(C(=O)COC(=O)c3ccc(NC(=O)CC#N)cc3)C(c3ccco3)C2)cc1 (stereo not drawn)	Myeloid diff 2 active
CCN1C(=O)/C(=C\c2ccc(F)cc2)N=C1SCC(=O)NCc1ccco1	MC4R barr agon 8.6
O=C(CCN1C(=O)/C(=C\c2ccccc2F)SC1=S)Nc1ccc(C(=O)O)c(O)c1	none
O=[N+]([O-])/C(C(Cl)=C(Cl)Cl)=C1\Nc2ccccc2O1	none
Cc1nnc(N2C(=O)c3cccc4c([N+](=O)[O-])ccc(c34)C2=O)s1	Exocytosis inh 86
O=c1nc(Nc2ccc(OCc3ccccc3)cc2)sc2ncccc12	Myeloid diff 2 active
Cc1c(C)c2ccc(O[C@@H]3O[C@H](CO)[C@H](O)[C@H](O)[C@H]3O)cc2oc1=O	Myeloid diff 2 active
c1ccc(C[C@H]2CN=C(Nc3ccccc3)N2CC2CCCCCC2)cc1	none
CCCN1CCN(CCCNC(=O)c2ccc(CS(=O)c3ccccc3C)o2)CC1 (stereo not drawn)	none
CCOC(=O)/C=C/C(=O)N1CCN(C(=O)/C=C/C(=O)OCC)CC1	none
Cc1nc2sccn2c(=O)c1S(=O)(=O)N1CCN(c2ccccc2F)CC1	none
Cc1ccc(-c2cnc3c(Nc4cccc(OC(F)(F)C(F)F)c4)nccn23)cc1	none
NNc1ccc2c(C(F)(F)F)cc(C(F)(F)F)nc2n1	none
COc1cc2ncnc(NCc3cccc(Cl)c3)c2cc1OC	Myeloid diff 2 active
FC(F)(F)c1ccccc1Cc1c(-c2cccc(Cl)c2)nc2ccc(Cl)cn12	none (no result: MC4R antag cAMP, MC4R barr agon)
CCn1c(SCC(=O)Nc2cc(C)on2)nc2sc3c(c2c1=O)CCCC3	MC4R barr agon 17
O=C(Cc1coc2ccc3ccccc3c12)NC1CCCc2ccccc21 (stereo not drawn)	MC4R barr agon 9.1
Cc1ncc([N+](=O)[O-])n1CC(=O)Nc1ccc(F)cc1	none
Cc1csc2c(=O)sc(NC(=O)c3cccs3)nc12	MC4R barr agon 8.5
CSc1nsc(/C=C/Nc2cccc(Cl)c2)c1C#N	Myeloid diff 2 active
CCCCNC(=O)C(NC(=O)c1cccs1)C(=O)c1ccccc1 (stereo not drawn)	none (no result: MC4R antag cAMP, MC4R barr agon)
CC1CCCCN1S(=O)(=O)c1ccc(C(=O)N(CCCN(C)C)c2nc3ccc(Br)cc3s2)cc1 (stereo not drawn)	MC4R barr agon 8.8
CCN(CC(=O)Nc1ccccc1OC)CC(=O)Nc1ccccc1-c1ccccc1	none
Cc1ccc(S(=O)(=O)N2CCCc3cc(NC(=O)c4c(F)cccc4F)ccc32)cc1	Myeloid diff 2 active
CCOc1ccc(NC(=O)COc2nsnc2N2CCCCC2)cc1	MC4R barr agon 9.0
C/C(=C\c1ccccc1)C(=O)NCCc1ccccc1	none
NNC(=O)c1oc2nc(-c3ccc(Cl)cc3)cc(-c3ccccc3)c2c1N	Myeloid diff 2 active
CCNC(=O)NC(=O)C(C)Oc1ccc(Br)cc1Br (stereo not drawn)	none
COc1ccccc1N1CCN(c2ccc3c(c2)S(=O)(=O)c2cccc(C(=O)NCc4cccc(F)c4)c2C3=O)CC1	none
Cc1ccc(OCC(=O)N/N=C/c2cn[nH]c2-c2ccc(Cl)c(Cl)c2)cc1	MC4R barr agon 8.7
COc1cc(N=Nc2cccc(S(N)(=O)=O)c2)c2ccccc2c1N	Myeloid diff 2 active
COc1cc(N2CCCC2)c(OC)cc1/C=C(/C#N)c1cccc(F)c1	Myeloid diff 2 active
Nc1cc2c(cc1C(=O)c1cccc(Br)c1)OCCO2	none
Cn1c(=O)oc2cc(S(=O)(=O)N3CCN(c4ccccc4)CC3)ccc21	Myeloid diff 2 active
O=c1[nH]c(-c2ccccn2)nc2sc(-c3ccccc3)cc12	Myeloid diff 2 inconclusive, EBI2 block 87
Cc1ccccc1CSc1nnc(-c2ccco2)n1Cc1ccco1	Myeloid diff 2 active
O=C(CN(CCc1ccccc1)S(=O)(=O)c1ccc(Br)cc1)N/N=C/c1ccc2c(c1)OCO2	MC4R barr agon 8.5
N#CC1=C(N)N(c2ccc(F)cc2)C2=C(C1c1ccc(O)cc1)S(=O)(=O)CC2 (stereo not drawn)	Myeloid diff 2 active
Cn1c(=O)c2c(nc(CN3CCc4ccccc4C3)n2Cc2cccc(Cl)c2)n(C)c1=O	Myeloid diff 2 active
